Reference: ChEMBL document CHEMBL1255269 (Antimicrob Agents Chemother, 2008)
Active and inactive are the calls of the source. The rule behind the calls is not given here.

How the values were obtained:
[1] = Plasma protein binding in pigeon at 10 ug/ml; assay type: ADME, cell-free; conditions: columba livia, read-out: PPB (converted)
Summary of the method: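 Ultrafiltration through a 30K membrane, free drug in the ultrafiltrate measured by HPLC. Bound drug taken as total minus free.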

[2] = Half life at beta phase in pigeon at 30 mg/kg, iv by naive pooling approach; assay type: ADME, organism-based; parameters: dose 30 mg/kg, route intravenous; conditions: columba livia, in vivo
Summary of the method: (§1)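 Crossover design, one week apart, 24 homing pigeons. […] Blood taken at 0.25–8 h, six samples per time point; plasma assayed by HPLC-UV (linear 0.05–20 μg/ml). Data fitted by naive pooling, iv biexponential and oral triexponential two-compartment models, plus nonlinear mixed-effects modelling; F derived from mean AUC0–∞.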

in vivo [3] = conditions: columba livia, plasma, po, 30 mg/kg
[4] = Mean residence time in pigeon at 30 mg/kg, iv by naive pooling approach; assay type: ADME, organism-based; parameters: dose 30 mg/kg, route intravenous; conditions: columba livia, in vivo, read-out: Time; summary of the method: as §1
Salmonella typhimurium [5] = assay: Antimicrobial activity against Salmonella enterica subsp. enterica serovar Typhimurium PT99/DAB69 in pigeon kidney assessed as decrease in bacterial count relative to untreated control; assay type: functional, organism-based
Summary of the method: (§2)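 Homing pigeons, 10 per group, housed individually. Crop inoculation with 10^8 CFU in 1 ml PBS. […] Tissue CFU per gram counted by plating tenfold dilutions on brilliant green agar, with enrichment in buffered peptone water and tetrathionate broth if direct plating was negative.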

Columba livia = assay: Drug uptake in Salmonella enterica subsp. enterica serovar Typhimurium PT99/DAB69 infected pigeon at 26 to 45 mg/kg; assay type: ADME, organism-based; parameters: dose 26-45 mg/kg; conditions: in vivo
in vivo [6] = conditions: columba livia, plasma, iv, 30 mg/kg
in vivo [7] = conditions: columba livia, plasma, iv, 30 mg/kg; remark: listed apart in the source
[8] = Tmax in pigeon at 30 mg/kg, po by naive pooling approach; assay type: ADME, organism-based; parameters: dose 30 mg/kg, route oral; conditions: columba livia, in vivo; summary of the method: as §1
[9] = Half life at beta phase in pigeon at 30 mg/kg, po by naive pooling approach; assay type: ADME, organism-based; parameters: dose 30 mg/kg, route oral; conditions: columba livia, in vivo; summary of the method: as §1
[10] = Volume of distribution in pigeon at 30 mg/kg, iv by naive pooling approach; assay type: ADME, organism-based; parameters: dose 30 mg/kg, route intravenous; conditions: columba livia, in vivo; summary of the method: as §1
[11] = Cmax in pigeon at 30 mg/kg, po by naive pooling approach; assay type: ADME, organism-based; parameters: dose 30 mg/kg, route oral; conditions: columba livia, in vivo; summary of the method: as §1
Salmonella typhimurium [12] = assay: Antimicrobial activity against Salmonella enterica subsp. enterica serovar Typhimurium PT99/DAB69 at 4 ug/ml after 16 hrs; assay type: functional
Summary of the method: (§3)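 Killing curve in Mueller-Hinton broth inoculated with 5 × 10^5 CFU of the strain (grown in LB, 37°C, 16 h, static). […] Tenfold dilutions plated onto Mueller-Hinton agar at several time points after inoculation; the decrease in log10 CFU is read at 16 h.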

in vivo [13] = conditions: columba livia, plasma, po, 30 mg/kg; remark: listed apart in the source
Salmonella typhimurium [14] = assay: Antimicrobial activity against Salmonella enterica subsp. enterica serovar Typhimurium PT99/DAB69 at 2 ug/ml after 16 hrs; assay type: functional; summary of the method: as §3
[15] = Oral bioavailability in pigeon at 30 mg/kg, po by naive pooling approach; assay type: ADME, organism-based; conditions: columba livia, in vivo; summary of the method: as §1
[16] = Volume of distribution in central compartment in pigeon at 30 mg/kg, iv; assay type: ADME, organism-based; parameters: dose 30 mg/kg, route intravenous; conditions: columba livia, in vivo; summary of the method: as §1
[17] = Oral bioavailability in pigeon at 30 mg/kg, po; assay type: ADME, organism-based; conditions: columba livia, in vivo; summary of the method: as §1
Salmonella typhimurium [18] = assay: Antimicrobial activity against Salmonella enterica subsp. enterica serovar Typhimurium PT99/DAB69 in pigeon spleen assessed as decrease in bacterial count relative to untreated control; assay type: functional, organism-based; summary of the method: as §2

CS(=O)(=O)c1ccc([C@@H](O)[C@@H](CF)NC(=O)C(Cl)Cl)cc1 [FLORFENICOL]
fraction unbound at 10 ug/ml [1]: 0.288 | half-life [2]: 1.73 h | AUC(0-inf) (in vivo [3]): 12500 ng·h/mL | MRT [4]: 1.43 h | Activity (Salmonella typhimurium [5]): inactive | Drug uptake (Columba livia): 35 mg/kg | AUC(0-inf) (in vivo [6]): 22700 ng·h/mL | AUC(0-inf) (in vivo [7]): 21300 ng·h/mL | Tmax [8]: 0.69 h | half-life [9]: 2.69 h | Vd [10]: 2.02 L/kg | Cmax [11]: 5100 ng/mL | log10cfu (Salmonella typhimurium [12]): 2 | AUC(0-inf) (in vivo [13]): 13100 ng·h/mL | log10cfu (Salmonella typhimurium [14]): 1 | bioavailability [15]: 58.5% | Vd [16]: 0.88 L/kg | bioavailability [17]: 60% | Activity (Salmonella typhimurium [18]): inactive
